Laboratory results reported in the M2OR odorant receptor database.

What was measured:
Conditions in all cases: stereoisomer not certain
OR5P3 (Homo sapiens) = molecular target: T1, OR5P3 (Homo sapiens) (UniProt Q8WZ94)
T1 sequence (whole entry): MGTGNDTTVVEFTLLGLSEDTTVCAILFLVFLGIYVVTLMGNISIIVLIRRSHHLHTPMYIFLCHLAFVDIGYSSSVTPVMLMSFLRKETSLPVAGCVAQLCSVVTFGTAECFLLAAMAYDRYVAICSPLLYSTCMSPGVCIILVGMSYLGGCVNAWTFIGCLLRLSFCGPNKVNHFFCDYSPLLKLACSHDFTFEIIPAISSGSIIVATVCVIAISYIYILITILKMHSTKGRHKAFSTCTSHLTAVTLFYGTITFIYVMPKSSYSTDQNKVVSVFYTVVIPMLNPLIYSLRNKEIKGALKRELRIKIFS
Outline: (§1)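 Transient luciferase assays in mammalian cell lines were common, though methods varied by source. The values come from published papers and their supplementary material, with extra details from the original authors when needed. Responsive refers to a measured signal the original authors judged statistically different from baseline, and non-responsive (inactive) to the remainder.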

OR5M8 (Homo sapiens) = molecular target: T2, OR5M8 (Homo sapiens) (UniProt Q8NGP6)
T2 sequence (whole entry): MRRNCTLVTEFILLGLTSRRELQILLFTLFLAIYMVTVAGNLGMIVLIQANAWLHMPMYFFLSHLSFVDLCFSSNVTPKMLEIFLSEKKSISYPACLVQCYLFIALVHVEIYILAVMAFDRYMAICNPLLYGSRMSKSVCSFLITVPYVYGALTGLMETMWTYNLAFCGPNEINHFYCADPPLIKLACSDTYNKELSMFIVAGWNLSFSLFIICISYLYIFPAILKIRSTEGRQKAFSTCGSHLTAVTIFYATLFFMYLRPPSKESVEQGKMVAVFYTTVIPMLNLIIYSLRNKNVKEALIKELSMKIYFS
Outline: as §1

OR5M9 (Homo sapiens) = molecular target: T3, OR5M9 (Homo sapiens) (UniProt Q8NGP3)
T3 sequence (whole entry): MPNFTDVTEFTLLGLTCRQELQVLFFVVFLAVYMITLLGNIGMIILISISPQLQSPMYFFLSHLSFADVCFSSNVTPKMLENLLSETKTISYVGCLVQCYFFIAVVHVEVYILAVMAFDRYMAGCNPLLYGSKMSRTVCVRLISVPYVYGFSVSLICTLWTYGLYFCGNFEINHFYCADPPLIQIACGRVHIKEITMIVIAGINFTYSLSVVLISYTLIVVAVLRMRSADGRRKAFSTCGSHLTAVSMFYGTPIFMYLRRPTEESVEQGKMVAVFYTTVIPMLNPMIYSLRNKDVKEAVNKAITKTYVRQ
Outline: as §1

OR5P2 (Homo sapiens) = molecular target: T4, OR5P2 (Homo sapiens) (UniProt Q8WZ92)
T4 sequence (whole entry): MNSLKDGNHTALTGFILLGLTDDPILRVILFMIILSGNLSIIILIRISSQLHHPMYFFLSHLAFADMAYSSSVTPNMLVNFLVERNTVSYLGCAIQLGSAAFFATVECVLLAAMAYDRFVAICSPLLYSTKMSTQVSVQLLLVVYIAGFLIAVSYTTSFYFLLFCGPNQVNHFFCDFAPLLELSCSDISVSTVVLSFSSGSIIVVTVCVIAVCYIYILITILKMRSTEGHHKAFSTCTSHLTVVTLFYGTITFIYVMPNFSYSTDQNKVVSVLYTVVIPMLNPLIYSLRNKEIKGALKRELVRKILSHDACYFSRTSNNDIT
Outline: as §1

OR5T1 (Homo sapiens) = molecular target: T5, OR5T1 (Homo sapiens) (UniProt Q8NG75)
T5 sequence (whole entry): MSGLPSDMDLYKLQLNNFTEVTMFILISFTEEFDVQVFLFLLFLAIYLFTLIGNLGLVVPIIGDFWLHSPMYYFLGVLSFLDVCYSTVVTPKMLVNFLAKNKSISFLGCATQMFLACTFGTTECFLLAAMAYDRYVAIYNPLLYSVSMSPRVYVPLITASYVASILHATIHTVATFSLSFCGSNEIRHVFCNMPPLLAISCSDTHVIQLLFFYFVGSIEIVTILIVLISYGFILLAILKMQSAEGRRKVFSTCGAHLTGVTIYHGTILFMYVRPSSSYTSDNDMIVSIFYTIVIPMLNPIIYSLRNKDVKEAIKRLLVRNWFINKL
Outline: as §1

OR5T2 (Homo sapiens) = molecular target: T6, OR5T2 (Homo sapiens) (UniProt Q8NGG2)
T6 sequence (whole entry): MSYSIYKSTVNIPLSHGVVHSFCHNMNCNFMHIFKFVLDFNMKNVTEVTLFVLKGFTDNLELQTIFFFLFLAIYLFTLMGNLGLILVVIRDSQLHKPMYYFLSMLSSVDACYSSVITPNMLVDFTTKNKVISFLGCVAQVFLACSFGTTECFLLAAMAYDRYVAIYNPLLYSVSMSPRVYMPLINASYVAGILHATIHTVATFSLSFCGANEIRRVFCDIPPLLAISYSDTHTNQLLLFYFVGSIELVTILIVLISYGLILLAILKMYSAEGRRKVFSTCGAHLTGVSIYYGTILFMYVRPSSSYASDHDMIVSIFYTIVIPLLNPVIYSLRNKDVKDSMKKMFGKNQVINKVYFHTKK
Outline: as §1

OR5T3 (Homo sapiens) = molecular target: T7, OR5T3 (Homo sapiens) (UniProt Q8NGG3)
T7 sequence (whole entry): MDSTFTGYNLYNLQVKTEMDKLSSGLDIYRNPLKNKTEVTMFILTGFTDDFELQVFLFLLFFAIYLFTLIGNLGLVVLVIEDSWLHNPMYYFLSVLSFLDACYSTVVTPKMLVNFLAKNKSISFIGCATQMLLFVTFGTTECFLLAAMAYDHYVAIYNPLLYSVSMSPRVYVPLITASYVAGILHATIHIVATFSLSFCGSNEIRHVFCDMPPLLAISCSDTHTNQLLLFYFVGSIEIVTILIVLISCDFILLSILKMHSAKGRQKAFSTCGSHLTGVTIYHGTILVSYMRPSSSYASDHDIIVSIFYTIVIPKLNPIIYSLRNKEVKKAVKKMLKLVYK
Outline: as §1

OR5V1 (Homo sapiens) = molecular target: T8, OR5V1 (Homo sapiens) (UniProt Q9UGF6)
T8 sequence (whole entry): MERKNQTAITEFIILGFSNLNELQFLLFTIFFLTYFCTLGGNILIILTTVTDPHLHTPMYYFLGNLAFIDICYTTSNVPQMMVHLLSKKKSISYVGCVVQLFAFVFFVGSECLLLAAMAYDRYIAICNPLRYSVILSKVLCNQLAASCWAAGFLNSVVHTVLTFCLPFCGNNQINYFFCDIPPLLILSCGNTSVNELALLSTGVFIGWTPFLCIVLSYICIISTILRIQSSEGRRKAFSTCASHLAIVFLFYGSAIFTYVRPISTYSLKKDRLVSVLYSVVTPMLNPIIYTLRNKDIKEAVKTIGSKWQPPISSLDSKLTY
Outline: as §1

OR5W2 (Homo sapiens) = molecular target: T9, OR5W2 (Homo sapiens) (UniProt Q8NH69)
T9 sequence (whole entry): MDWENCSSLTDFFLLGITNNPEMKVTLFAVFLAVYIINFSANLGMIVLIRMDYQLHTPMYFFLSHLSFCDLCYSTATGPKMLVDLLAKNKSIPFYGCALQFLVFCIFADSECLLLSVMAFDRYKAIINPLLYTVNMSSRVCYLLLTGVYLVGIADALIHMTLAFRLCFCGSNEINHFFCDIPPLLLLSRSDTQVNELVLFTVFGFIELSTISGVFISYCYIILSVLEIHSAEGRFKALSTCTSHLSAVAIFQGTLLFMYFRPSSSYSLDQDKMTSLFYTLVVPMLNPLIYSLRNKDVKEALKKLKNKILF
Outline: as §1

OR6A2 (Homo sapiens) = molecular target: T10, OR6A2 (Homo sapiens) (UniProt O95222)
T10 sequence (whole entry): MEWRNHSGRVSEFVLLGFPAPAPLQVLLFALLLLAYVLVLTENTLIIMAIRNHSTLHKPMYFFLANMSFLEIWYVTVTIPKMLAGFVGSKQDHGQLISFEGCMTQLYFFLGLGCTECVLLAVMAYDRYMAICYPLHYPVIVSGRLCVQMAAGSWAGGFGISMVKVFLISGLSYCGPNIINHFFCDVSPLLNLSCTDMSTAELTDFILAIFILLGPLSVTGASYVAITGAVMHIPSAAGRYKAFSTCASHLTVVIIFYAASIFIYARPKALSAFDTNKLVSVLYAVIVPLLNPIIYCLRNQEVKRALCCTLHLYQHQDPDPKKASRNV
Outline: as §1

OR6B1 (Homo sapiens) = molecular target: T11, OR6B1 (Homo sapiens) (UniProt O95007)
T11 sequence (whole entry): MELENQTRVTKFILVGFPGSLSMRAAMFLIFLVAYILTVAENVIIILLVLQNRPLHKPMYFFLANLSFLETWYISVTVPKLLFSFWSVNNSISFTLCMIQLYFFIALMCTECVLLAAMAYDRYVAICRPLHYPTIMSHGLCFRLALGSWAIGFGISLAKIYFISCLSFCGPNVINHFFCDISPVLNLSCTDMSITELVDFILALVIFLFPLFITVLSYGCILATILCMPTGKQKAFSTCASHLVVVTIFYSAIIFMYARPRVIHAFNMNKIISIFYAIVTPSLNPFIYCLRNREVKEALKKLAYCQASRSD
Outline: as §1

OR6B2 (Homo sapiens) = molecular target: T12, OR6B2 (Homo sapiens) (UniProt Q6IFH4)
T12 sequence (whole entry): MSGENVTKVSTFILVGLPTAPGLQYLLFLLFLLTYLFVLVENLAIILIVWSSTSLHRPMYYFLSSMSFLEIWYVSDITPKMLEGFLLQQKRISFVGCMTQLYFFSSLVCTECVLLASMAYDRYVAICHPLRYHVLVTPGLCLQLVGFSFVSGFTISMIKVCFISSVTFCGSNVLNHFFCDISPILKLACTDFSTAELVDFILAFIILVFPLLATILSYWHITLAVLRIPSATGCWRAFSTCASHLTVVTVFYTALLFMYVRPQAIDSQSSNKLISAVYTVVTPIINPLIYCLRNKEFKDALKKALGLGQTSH
Outline: as §1

Measured: odorant receptor agonist call;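 note: active if original authors judged signal statistically different from baseline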

COc1cc(C(=O)O)ccc1O
inactive: OR5P3 (Homo sapiens)

CCC(S)C(C)CO (stereo not drawn)
inactive: OR5M8 (Homo sapiens) | OR5M9 (Homo sapiens) | OR5P2 (Homo sapiens) | OR5P3 (Homo sapiens) | OR5T1 (Homo sapiens) | OR5T2 (Homo sapiens) | OR5T3 (Homo sapiens) | OR5V1 (Homo sapiens) | OR5W2 (Homo sapiens) | OR6A2 (Homo sapiens) | OR6B1 (Homo sapiens) | OR6B2 (Homo sapiens)

CC(CO)CS (stereo not drawn)
inactive: OR5M8 (Homo sapiens) | OR5M9 (Homo sapiens) | OR5P2 (Homo sapiens) | OR5P3 (Homo sapiens) | OR5T1 (Homo sapiens) | OR5T2 (Homo sapiens) | OR5T3 (Homo sapiens) | OR5V1 (Homo sapiens) | OR5W2 (Homo sapiens) | OR6A2 (Homo sapiens) | OR6B1 (Homo sapiens) | OR6B2 (Homo sapiens)

CC(=O)c1c(C)c([N+](=O)[O-])c(C(C)(C)C)c([N+](=O)[O-])c1C
inactive: OR5M8 (Homo sapiens) | OR5M9 (Homo sapiens) | OR5P2 (Homo sapiens) | OR5P3 (Homo sapiens) | OR5T1 (Homo sapiens) | OR5T2 (Homo sapiens) | OR5T3 (Homo sapiens) | OR5V1 (Homo sapiens) | OR5W2 (Homo sapiens) | OR6A2 (Homo sapiens) | OR6B1 (Homo sapiens) | OR6B2 (Homo sapiens)

CCCCCCCCC(=O)O
inactive: OR5P3 (Homo sapiens)
